Experimental data taken from ChEMBL document CHEMBL1955778, “Design and synthesis of novel 7-aminoquinazoline derivatives: antitumor and anticonvulsant activities” (Bioorg Med Chem Lett, 2012).
The source made the active and inactive calls. No cut-off for these calls is given here.

Experiments:
[1] = Growth inhibition of human 786-O cells at 10 uM relative to control; assay type: functional; conditions: 786-0, read-out: GI
Outline: (§1)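 Each cell line in a 60-line human tumour panel exposed to one 10 μM concentration. Growth inhibition percentage computed as 100 minus the percentage activity relative to control.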

SK-OV-3 = assay: Growth inhibition of human SKOV3 cells at 10 uM relative to control; assay type: functional; conditions: read-out: GI; outline: as §1
NCI/ADR-RES = assay: Growth inhibition of human NCI/ADR-RES cells at 10 uM relative to control; assay type: functional; conditions: read-out: GI; outline: as §1
OVCAR-8 = assay: Growth inhibition of human OVCAR8 cells at 10 uM relative to control; assay type: functional; conditions: read-out: GI; outline: as §1
OVCAR-5 = assay: Growth inhibition of human OVCAR5 cells at 10 uM relative to control; assay type: functional; conditions: read-out: GI; outline: as §1
OVCAR-4 = assay: Growth inhibition of human OVCAR4 cells at 10 uM relative to control; assay type: functional; conditions: read-out: GI; outline: as §1
OVCAR-3 = assay: Growth inhibition of human OVCAR3 cells at 10 uM relative to control; assay type: functional; conditions: read-out: GI; outline: as §1
IGROV-1 = assay: Growth inhibition of human IGROV1 cells at 10 uM relative to control; assay type: functional; conditions: read-out: GI; outline: as §1
UACC-62 = assay: Growth inhibition of human UACC62 cells at 10 uM relative to control; assay type: functional; conditions: read-out: GI
Outline: (§2)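 Single-dose screen across the 60-cell-line human tumor panel at 10 μM. Growth inhibition is reported as a percentage, taken as 100 minus the % growth relative to untreated control.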

UACC-257 = assay: Growth inhibition of human UACC257 cells at 10 uM relative to control; assay type: functional; conditions: read-out: GI; outline: as §2
SK-MEL-5 = assay: Growth inhibition of human SK-MEL-5 cells at 10 uM relative to control; assay type: functional; conditions: read-out: GI; outline: as §1
MDA-MB-435 = assay: Growth inhibition of human MDA-MB-435 cells at 10 uM relative to control; assay type: functional; conditions: read-out: GI; outline: as §1
SK-MEL-28 = assay: Growth inhibition of human SK-MEL-28 cells at 10 uM relative to control; assay type: functional; conditions: read-out: GI; outline: as §1
Malme-3M = assay: Growth inhibition of human MALME-3M cells at 10 uM relative to control; assay type: functional; conditions: read-out: GI; outline: as §1
M14 = assay: Growth inhibition of human M14 cells at 10 uM relative to control; assay type: functional; conditions: read-out: GI; outline: as §1
U-251 = assay: Growth inhibition of human U251 cells at 10 uM relative to control; assay type: functional; conditions: read-out: GI; outline: as §2
LOX IMVI = assay: Growth inhibition of human LOXIMVI cells at 10 uM relative to control; assay type: functional; conditions: read-out: GI; outline: as §1
SNB-19 = assay: Growth inhibition of human SNB19 cells at 10 uM relative to control; assay type: functional; conditions: read-out: GI; outline: as §2
SNB-75 = assay: Growth inhibition of human SNB75 cells at 10 uM relative to control; assay type: functional; conditions: read-out: GI; outline: as §2
SF-295 = assay: Growth inhibition of human SF295 cells at 10 uM relative to control; assay type: functional; conditions: read-out: GI; outline: as §1
SF-539 = assay: Growth inhibition of human SF539 cells at 10 uM relative to control; assay type: functional; conditions: read-out: GI; outline: as §1
SW-620 = assay: Growth inhibition of human SW620 cells at 10 uM relative to control; assay type: functional; conditions: read-out: GI; outline: as §2
SF-268 = assay: Growth inhibition of human SF268 cells at 10 uM relative to control; assay type: functional; conditions: read-out: GI; outline: as §1
HT-29 = assay: Growth inhibition of human HT-29 cells at 10 uM relative to control; assay type: functional; conditions: read-out: GI; outline: as §1
KM12 = assay: Growth inhibition of human KM12 cells at 10 uM relative to control; assay type: functional; conditions: read-out: GI; outline: as §1
HCT-116 = assay: Growth inhibition of human HCT116 cells at 10 uM relative to control; assay type: functional; conditions: read-out: GI; outline: as §1
HCT-15 = assay: Growth inhibition of human HCT15 cells at 10 uM relative to control; assay type: functional; conditions: read-out: GI; outline: as §1
COLO 205 = assay: Growth inhibition of human COLO205 cells at 10 uM relative to control; assay type: functional, cell-based; outline: as §1
HCC 2998 = assay: Growth inhibition of human HCC2998 cells at 10 uM relative to control; assay type: functional; conditions: read-out: GI; outline: as §1
NCI-H460 = assay: Growth inhibition of human NCI-H460 cells at 10 uM relative to control; assay type: functional; conditions: read-out: GI; outline: as §1
NCI-H23 = assay: Growth inhibition of human NCI-H23 cells at 10 uM relative to control; assay type: functional; conditions: read-out: GI; outline: as §1
NCI-H322M = assay: Growth inhibition of human NCI-H322M cells at 10 uM relative to control; assay type: functional; conditions: read-out: GI; outline: as §1
HOP-62 = assay: Growth inhibition of human HOP62 cells at 10 uM relative to control; assay type: functional; conditions: read-out: GI; outline: as §1
NCI-H226 = assay: Growth inhibition of human NCI-H226 cells at 10 uM relative to control; assay type: functional; conditions: read-out: GI; outline: as §1
A549 = assay: Growth inhibition of human A549 cells at 10 uM relative to control; assay type: functional; conditions: read-out: GI; outline: as §1
EKVX = assay: Growth inhibition of human EKVX cells at 10 uM relative to control; assay type: functional; conditions: read-out: GI; outline: as §1
RPMI-8226 = assay: Growth inhibition of human RPMI8226 cells at 10 uM relative to control; assay type: functional; conditions: read-out: GI; outline: as §1
SR = assay: Growth inhibition of human SR cells at 10 uM relative to control; assay type: functional; conditions: read-out: GI; outline: as §2
MOLT-4 = assay: Growth inhibition of human MOLT4 cells at 10 uM relative to control; assay type: functional; conditions: read-out: GI; outline: as §1
K562 = assay: Growth inhibition of human K562 cells at 10 uM relative to control; assay type: functional; conditions: read-out: GI; outline: as §1
CCRF-CEM = assay: Growth inhibition of human CCRF-CEM cells at 10 uM relative to control; assay type: functional; conditions: read-out: GI; outline: as §1
HL-60(TB) = assay: Growth inhibition of human HL-60(TB) cells at 10 uM relative to control; assay type: functional; conditions: read-out: GI
Outline: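 Single-dose screen at 10 μM across the 60-cell-line tumour panel. Percent growth inhibition = 100 minus percent growth activity relative to untreated control.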

Mus musculus [2] = assay: Anticonvulsant activity in mouse assessed as protection against maximal electroshock-induced seizure at 1 mmol/kg, ip administered 30 min prior to maximal electroshock-challenge measured after 60 mins relative to control; assay type: functional
Mus musculus [3] = assay: Anticonvulsant activity in mouse assessed as protection against strychnine-induced seizure at 1 mmol/kg, ip administered 30 min prior to strychnine-challenge measured after 60 mins relative to control; assay type: functional
Mus musculus [4] = assay: Anticonvulsant activity in mouse assessed as protection against pentylenetetrazol-induced seizure at 1 mmol/kg, ip administered 30 min prior to pentylenetetrazol-challenge measured after 60 mins relative to control; assay type: functional
T47D = assay: Growth inhibition of human T47D cells at 10 uM relative to control; assay type: functional; conditions: read-out: GI; outline: as §2
[5] = Growth inhibition of human Hs 578T cells at 10 uM relative to control; assay type: functional; conditions: read-out: GI; outline: as §1
MDA-MB-231 = assay: Growth inhibition of human MDA-MB-231 cells at 10 uM relative to control; assay type: functional; conditions: read-out: GI; outline: as §1
MCF7 = assay: Growth inhibition of human MCF7 cells at 10 uM relative to control; assay type: functional; conditions: read-out: GI; outline: as §1
DU-145 = assay: Growth inhibition of human DU145 cells at 10 uM relative to control; assay type: functional; conditions: read-out: GI; outline: as §1
PC-3 = assay: Growth inhibition of human PC3 cells at 10 uM relative to control; assay type: functional; conditions: read-out: GI; outline: as §1
UO-31 = assay: Growth inhibition of human UO31 cells at 10 uM relative to control; assay type: functional; conditions: read-out: GI; outline: as §2
SN12C = assay: Growth inhibition of human SN12C cells at 10 uM relative to control; assay type: functional; conditions: read-out: GI; outline: as §2
RXF 393 = assay: Growth inhibition of human RXF393 cells at 10 uM relative to control; assay type: functional; conditions: read-out: GI; outline: as §1
CAKI-1 = assay: Growth inhibition of human CAKI-1 cells at 10 uM relative to control; assay type: functional; conditions: read-out: GI; outline: as §1
ACHN = assay: Growth inhibition of human ACHN cells at 10 uM relative to control; assay type: functional; conditions: read-out: GI; outline: as §1
A498 = assay: Growth inhibition of human A498 cells at 10 uM relative to control; assay type: functional; conditions: read-out: GI; outline: as §1

Work on `Cc1ccccc1-n1c(C)nc2cc(NC(=O)c3ccc(Cl)cc3)ccc2c1=O` yielded an inhibition of growth at 10 µM [1] of 32.4%, an inhibition of growth at 10 µM (SK-OV-3) of 16.8% and an inhibition of growth at 10 µM (NCI/ADR-RES) of 17.6%. The inhibition of growth at 10 µM (OVCAR-8) was 16%, the inhibition of growth at 10 µM (OVCAR-5) was 24.1% and the inhibition of growth at 10 µM (OVCAR-4) was 69.9%. For the same compound, the inhibition of growth at 10 µM (OVCAR-3) was 41.1%, the inhibition of growth at 10 µM (IGROV-1) was 21.4% and the inhibition of growth at 10 µM (UACC-62) was 57.8%. The inhibition of growth at 10 µM (UACC-257) was 40.3%, the inhibition of growth at 10 µM (SK-MEL-5) was 99.1% and the inhibition of growth at 10 µM (MDA-MB-435) was 56.4%. It also gave an inhibition of growth at 10 µM (SK-MEL-28) of 20.4%, an inhibition of growth at 10 µM (Malme-3M) of 56.5% and an inhibition of growth at 10 µM (M14) of 32.3%. For the same compound, the inhibition of growth at 10 µM (U-251) was 32.4%, the inhibition of growth at 10 µM (LOX IMVI) was 31.6% and the inhibition of growth at 10 µM (SNB-19) was 24.2%. For the same compound, the inhibition of growth at 10 µM (SNB-75) was 21.2%, the inhibition of growth at 10 µM (SF-295) was 40.3% and the inhibition of growth at 10 µM (SF-539) was 31.8%. It also gave an inhibition of growth at 10 µM (SW-620) of 14%, an inhibition of growth at 10 µM (SF-268) of 32.3% and an inhibition of growth at 10 µM (HT-29) of 38.1%. It also gave an inhibition of growth at 10 µM (KM12) of 24.4%, an inhibition of growth at 10 µM (HCT-116) of 25.2% and an inhibition of growth at 10 µM (HCT-15) of 36.3%. The “growth inhibition (GI)” value (COLO 205) was “inactive”, the inhibition of growth at 10 µM (HCC 2998) was 19.1% and the inhibition of growth at 10 µM (NCI-H460) was 27.5%. For the same compound, the inhibition of growth at 10 µM (NCI-H23) was 35.7%, the inhibition of growth at 10 µM (NCI-H322M) was 6% and the inhibition of growth at 10 µM (HOP-62) was 3%. The inhibition of growth at 10 µM (NCI-H226) was 12%, the inhibition of growth at 10 µM (A549) was 27.8% and the inhibition of growth at 10 µM (EKVX) was 48.5%. It also gave an inhibition of growth at 10 µM (RPMI-8226) of 55.4%, an inhibition of growth at 10 µM (SR) of 26.3% and an inhibition of growth at 10 µM (MOLT-4) of 29.3%. The inhibition of growth at 10 µM (K562) was 44.2%, the inhibition of growth at 10 µM (CCRF-CEM) was 47.3% and the inhibition of growth at 10 µM (HL-60(TB)) was 35.5%. The Activity (Mus musculus [2]) was 50%, the Activity (Mus musculus [3]) was 0% and the Activity (Mus musculus [4]) was 0%. For the same compound, the inhibition of growth at 10 µM (T47D) was 71%, the inhibition of growth at 10 µM [5] was 17.9% and the inhibition of growth at 10 µM (MDA-MB-231) was 42.7%. For the same compound, the inhibition of growth at 10 µM (MCF7) was 42.2%, the inhibition of growth at 10 µM (DU-145) was 12.4% and the inhibition of growth at 10 µM (PC-3) was 39.8%. For the same compound, the inhibition of growth at 10 µM (UO-31) was 22.2%, the inhibition of growth at 10 µM (SN12C) was 32.4% and the inhibition of growth at 10 µM (RXF 393) was 23.2%. It also gave an inhibition of growth at 10 µM (CAKI-1) of 41.2%, an inhibition of growth at 10 µM (ACHN) of 52% and an inhibition of growth at 10 µM (A498) of 39.4%.
